Bridge positions count the residues as written; N and C are the ends. Square brackets hold non-standard residues; d marks the D form. Peptide text beside a SMILES is read from it. d2Nal = N[C@H](Cc1ccc2ccccc2c1)C(=O)O; Pen = CC(C)(S)[C@H](N)C(=O)O; Nle = CCCC[C@H](N)C(=O)O
Tests used:
Melanocortin receptor 4 [1] = biological target: T1, Melanocortin receptor 4 (Homo sapiens, UniProt P32245); assay: Intracellular cAMP accumulation in Melanocortin 4 receptor functional assay.
Melanocortin receptor 5 [2] = biological target: T2, Melanocortin receptor 5 (Homo sapiens, UniProt P33032); assay: Binding affinity against human Melanocortin 5 receptor by gamma-MCH displacement.
T2 sequence (P33032 whole entry): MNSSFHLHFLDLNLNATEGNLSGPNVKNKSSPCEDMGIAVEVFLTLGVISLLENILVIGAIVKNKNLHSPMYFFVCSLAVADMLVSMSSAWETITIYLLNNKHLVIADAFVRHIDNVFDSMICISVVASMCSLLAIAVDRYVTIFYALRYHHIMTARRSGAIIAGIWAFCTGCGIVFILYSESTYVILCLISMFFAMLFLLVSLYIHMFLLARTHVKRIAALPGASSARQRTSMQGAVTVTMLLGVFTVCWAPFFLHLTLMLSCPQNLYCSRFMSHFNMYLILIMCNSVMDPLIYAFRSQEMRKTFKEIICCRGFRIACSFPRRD
In short: (§1)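 Competition binding on intact HEK293 cells stably expressing the human receptor, seeded 50000 cells/well 48 h earlier. Lysates were gamma-counted. Ki came from competition curves; mean of duplicate experiments in triplicate.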

Melanocortin receptor 5 [3] = biological target: T2, Melanocortin receptor 5; assay: Intracellular cAMP accumulation in human Melanocortin 5 receptor functional assay.
Melanocortin receptor 4 [4] = biological target: T1, Melanocortin receptor 4; assay: Binding affinity against Melanocortin 4 receptor by gamma-MCH displacement.; in short: as §1
Melanocortin receptor 3 [5] = biological target: T3, Melanocortin receptor 3 (Homo sapiens, UniProt P41968); assay: Intracellular cAMP accumulation in human Melanocortin 3 receptor functional assay.
T3 sequence (P41968 whole entry): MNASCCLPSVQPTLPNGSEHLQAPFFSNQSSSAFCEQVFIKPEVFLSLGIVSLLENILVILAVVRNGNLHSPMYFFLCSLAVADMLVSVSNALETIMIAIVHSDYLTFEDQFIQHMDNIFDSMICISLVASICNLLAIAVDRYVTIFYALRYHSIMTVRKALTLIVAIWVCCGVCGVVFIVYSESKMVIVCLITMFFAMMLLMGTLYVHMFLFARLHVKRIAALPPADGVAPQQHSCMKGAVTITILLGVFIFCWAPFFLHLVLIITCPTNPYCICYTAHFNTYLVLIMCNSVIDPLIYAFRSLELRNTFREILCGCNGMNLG

Melanocortin receptor 3 [6] = biological target: T3, Melanocortin receptor 3; assay: Binding affinity against human Melanocortin 3 receptor by gamma-MCH displacement.; in short: as §1
Melanocortin receptor 4 [7] = biological target: T1, Melanocortin receptor 4; assay: Agonist activity against human Melanocortin 4 receptor at 10 uM
Melanocortin receptor 5 [8] = biological target: T2, Melanocortin receptor 5; assay: Agonist activity against human Melanocortin 5 receptor at 10 uM
Melanocortin receptor 3 [9] = biological target: T3, Melanocortin receptor 3; assay: Agonist activity against human Melanocortin 3 receptor at 10 uM

T1 sequence (P32245 whole entry): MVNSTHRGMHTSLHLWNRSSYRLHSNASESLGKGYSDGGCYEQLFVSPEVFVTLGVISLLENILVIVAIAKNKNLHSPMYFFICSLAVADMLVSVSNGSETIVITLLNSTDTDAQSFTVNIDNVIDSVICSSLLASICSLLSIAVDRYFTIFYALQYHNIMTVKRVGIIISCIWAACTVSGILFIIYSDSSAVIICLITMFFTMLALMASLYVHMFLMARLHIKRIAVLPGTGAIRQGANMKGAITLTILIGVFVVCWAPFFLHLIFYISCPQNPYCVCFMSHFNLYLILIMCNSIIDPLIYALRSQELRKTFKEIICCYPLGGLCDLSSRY

Compound	EC50 (Melanocortin receptor 4 [1]) [nM]	Ki (Melanocortin receptor 5 [2]) [nM]	EC50 (Melanocortin receptor 5 [3]) [nM]	Ki (Melanocortin receptor 4 [4]) [nM]	EC50 (Melanocortin receptor 3 [5]) [nM]	Ki (Melanocortin receptor 3 [6]) [nM]	Activity (Melanocortin receptor 4 [7]) [%]	Activity (Melanocortin receptor 5 [8]) [%]	Activity (Melanocortin receptor 3 [9]) [%]
CCCC[C@H](NC(=O)[C@@H](NC(=O)[C@@H](N)Cc1ccc(O)cc1)C(C)C)C(=O)N[C@@H]1C(=O)N[C@@H](Cc2c[nH]cn2)C(=O)N[C@@H](Cc2ccccc2)C(=O)N[C@@H](CCCN=C(N)N)C(=O)N[C@@H](Cc2c[nH]c3ccccc23)C(=O)N[C@H](C(=O)N[C@@H](CCCN=C(N)N)C(=O)N[C@@H](Cc2ccccc2)C(=O)NCC(N)=O)CSSC1(C)C (H-YV[Nle][Pen]HFRWCRFG-NH2; disulfide 4-9)	200	150	74	> 10000	19	150			
CC(C)[C@H](NC(=O)[C@@H](N)Cc1ccc(O)cc1)C(=O)NC1CSSCC(C(=O)N[C@@H](CCCN=C(N)N)C(=O)N[C@@H](Cc2ccccc2)C(=O)NCC(N)=O)NC(=O)[C@H](Cc2c[nH]c3ccccc23)NC(=O)[C@H](CCCN=C(N)N)NC(=O)[C@@H](Cc2ccccc2)NC(=O)[C@H](Cc2c[nH]cn2)NC(=O)CNC1=O (stereo in doubt)	250	> 3900	> 10000	460	> 10000	> 10000	46		
CC(C)[C@H](NC(=O)[C@@H](N)Cc1ccc(O)cc1)C(=O)N[C@@H]1C(=O)NCC(=O)N[C@@H](Cc2cnc[nH]2)C(=O)N[C@@H](Cc2ccccc2)C(=O)N[C@@H](CCCNC(=N)N)C(=O)N[C@@H](Cc2c[nH]c3ccccc23)C(=O)N[C@H](C(=O)N[C@@H](CCCNC(=N)N)C(=O)N[C@@H](Cc2ccccc2)C(=O)NCC(N)=O)CSSC1(C)C	> 10000	1700	> 10000	12	400	150			
CCCC[C@H](NC(=O)[C@@H](NC(=O)[C@@H](N)Cc1ccc(O)cc1)C(C)C)C(=O)N[C@H]1CSSC[C@H](C(=O)N[C@@H](CCCN=C(N)N)C(=O)N[C@@H](Cc2ccccc2)C(=O)NCC(N)=O)NC(=O)[C@H](Cc2c[nH]c3ccccc23)NC(=O)[C@H](CCCN=C(N)N)NC(=O)[C@H](Cc2ccccc2)NC(=O)[C@H](Cc2c[nH]cn2)NC1=O	83	220	270	> 10000	39	240			
CCCC[C@H](NC(=O)[C@@H](NC(=O)[C@@H](N)Cc1ccc(O)cc1)C(C)C)C(=O)N[C@@H]1CSSC[C@@H](C(=O)N[C@@H](CCCNC(=N)N)C(=O)N[C@@H](Cc2ccccc2)C(=O)NCC(N)=O)NC(=O)[C@H](Cc2c[nH]c3ccccc23)NC(=O)[C@H](CCCNC(=N)N)NC(=O)[C@H](Cc2ccccc2)NC(=O)[C@H](Cc2cnc[nH]2)NC1=O	360	210	140	1200	210	1600			
CCCC[C@H](NC(=O)[C@@H](NC(=O)[C@@H](N)Cc1ccc(O)cc1)C(C)C)C(=O)N[C@H]1CSSC[C@@H](C(=O)N[C@@H](CCCNC(=N)N)C(=O)N[C@@H](Cc2ccccc2)C(=O)NCC(N)=O)NC(=O)[C@H](Cc2c[nH]c3ccccc23)NC(=O)[C@H](CCCNC(=N)N)NC(=O)[C@H](Cc2ccccc2)NC(=O)[C@H](Cc2cnc[nH]2)NC1=O	170	27	3.2	2.5	4.2	6.8			
CC(C)[C@H](NC(=O)[C@@H](N)Cc1ccc(O)cc1)C(=O)N[C@H]1CSSC[C@H](C(=O)N[C@@H](CCCN=C(N)N)C(=O)N[C@@H](Cc2ccccc2)C(=O)NCC(N)=O)NC(=O)[C@H](Cc2c[nH]c3ccccc23)NC(=O)[C@H](CCCN=C(N)N)NC(=O)[C@H](Cc2ccccc2)NC(=O)[C@H](Cc2c[nH]cn2)NC(=O)CNC1=O	> 10000	> 3900	> 10000	> 10000	> 10000	> 10000			
CC(C)[C@H](NC(=O)[C@@H](N)Cc1ccc(O)cc1)C(=O)N[C@H]1CSSC[C@@H](C(=O)N[C@@H](CCCN=C(N)N)C(=O)N[C@@H](Cc2ccccc2)C(=O)NCC(N)=O)NC(=O)[C@H](Cc2c[nH]c3ccccc23)NC(=O)[C@H](CCCN=C(N)N)NC(=O)[C@H](Cc2ccccc2)NC(=O)[C@H](Cc2c[nH]cn2)NC(=O)CNC1=O	9	210	450	22	36	68			
CCCC[C@H](NC(=O)[C@@H](NC(=O)[C@@H](N)Cc1ccc(O)cc1)C(C)C)C(=O)NCC(=O)N[C@@H](Cc1c[nH]cn1)C(=O)N[C@@H](Cc1ccccc1)C(=O)N[C@@H](CCCN=C(N)N)C(=O)N[C@H](Cc1ccc2ccccc2c1)C(=O)N[C@@H](CC(=O)O)C(=O)N[C@@H](CCCN=C(N)N)C(=O)N[C@@H](Cc1ccccc1)C(=O)NCC(N)=O	> 10000	17	28	1.5	2400	15		80	31
CCCC[C@H](NC(=O)[C@@H](NC(=O)[C@@H](N)Cc1ccc(O)cc1)C(C)C)C(=O)NCC(=O)N[C@@H](Cc1c[nH]cn1)C(=O)N[C@@H](Cc1ccccc1)C(=O)N[C@@H](CCCN=C(N)N)C(=O)N[C@@H](Cc1c[nH]c2ccccc12)C(=O)N[C@@H](CC(=O)O)C(=O)N[C@@H](CCCN=C(N)N)C(=O)N[C@@H](Cc1ccccc1)C(=O)NCC(N)=O				62			105		
CC(C)[C@H](NC(=O)[C@@H](N)Cc1ccc(O)cc1)C(=O)N[C@H]1CSSC(C)(C)[C@@H](C(=O)N[C@@H](CCCNC(=N)N)C(=O)N[C@@H](Cc2ccccc2)C(=O)NCC(N)=O)NC(=O)[C@H](Cc2c[nH]c3ccccc23)NC(=O)[C@H](CCCNC(=N)N)NC(=O)[C@H](Cc2ccccc2)NC(=O)[C@H](Cc2cnc[nH]2)NC(=O)CNC1=O (H-YVCGHFRW[Pen]RFG-NH2; disulfide 3-9)	> 10000	480	> 10000	> 10000	> 10000	480			
CCCC[C@H](NC(=O)[C@@H](NC(=O)[C@@H](N)Cc1ccc(O)cc1)C(C)C)C(=O)NCC(=O)N[C@@H](CCN)C(=O)N[C@@H](Cc1ccccc1)C(=O)N[C@@H](CCCN=C(N)N)C(=O)N[C@H](Cc1ccc2ccccc2c1)C(=O)N[C@@H](CC(=O)O)C(=O)N[C@@H](CCCN=C(N)N)C(=O)N[C@@H](Cc1ccccc1)C(=O)NCC(N)=O								100	
CCCC[C@H](NC(=O)[C@@H](NC(=O)[C@@H](N)Cc1ccc(O)cc1)C(C)C)C(=O)NCC(=O)N[C@@H](Cc1c[nH]cn1)C(=O)N[C@H](Cc1ccc2ccccc2c1)C(=O)N[C@@H](CCCN=C(N)N)C(=O)N[C@H](Cc1ccc2ccccc2c1)C(=O)N[C@@H](CC(=O)O)C(=O)N[C@@H](CCCN=C(N)N)C(=O)N[C@@H](Cc1ccccc1)C(=O)NCC(N)=O	44	> 4800	> 10000	4.6	12	12	100		40
CCCC[C@H](NC(=O)[C@@H](NC(=O)[C@@H](N)Cc1ccc(O)cc1)C(C)C)C(=O)NCC(=O)N1CCC[C@H]1C(=O)N[C@H](Cc1ccc2ccccc2c1)C(=O)N[C@@H](CCCN=C(N)N)C(=O)N[C@@H](Cc1c[nH]c2ccccc12)C(=O)N[C@@H](CC(=O)O)C(=O)N[C@@H](CCCN=C(N)N)C(=O)N[C@@H](Cc1ccccc1)C(=O)NCC(N)=O (H-YV[Nle]GP[d2Nal]RWDRFG-NH2)		14		0.22		0.2	100		70
CCCC[C@H](NC(=O)[C@@H](NC(=O)[C@@H](N)Cc1ccc(O)cc1)C(C)C)C(=O)NCC(=O)NC(C)(C)C(=O)N[C@@H](Cc1ccccc1)C(=O)N[C@@H](CCCN=C(N)N)C(=O)N[C@H](Cc1ccc2ccccc2c1)C(=O)N[C@@H](CC(=O)O)C(=O)N[C@@H](CCCN=C(N)N)C(=O)N[C@@H](Cc1ccccc1)C(=O)NCC(N)=O	> 10000	120	1.8	4800	> 10000	3400			
CC(C)[C@H](NC(=O)[C@@H](N)Cc1ccc(O)cc1)C(=O)N[C@H]1C(=O)NCC(=O)N[C@@H](Cc2c[nH]cn2)C(=O)N[C@H](Cc2ccccc2)C(=O)N[C@@H](CCCN=C(N)N)C(=O)N[C@@H](Cc2c[nH]c3ccccc23)C(=O)N[C@H](C(=O)N[C@@H](CCCN=C(N)N)C(=O)N[C@@H](Cc2ccccc2)C(=O)NCC(N)=O)CSSC1(C)C									77
CCCC[C@H](NC(=O)[C@@H](NC(=O)[C@@H](N)Cc1ccc(O)cc1)C(C)C)C(=O)N[C@H]1CC(=O)NCCCC[C@@H](C(=O)N[C@@H](CCCN=C(N)N)C(=O)N[C@@H](Cc2ccccc2)C(=O)NCC(N)=O)NC(=O)[C@H](Cc2c[nH]c3ccccc23)NC(=O)[C@H](CCCN=C(N)N)NC(=O)[C@H](Cc2ccccc2)NC(=O)[C@H](Cc2c[nH]cn2)NC1=O	340	8.8	200	9.6	240	5.5			
CCCC[C@H](NC(=O)[C@@H](NC(=O)[C@@H](N)Cc1ccc(O)cc1)C(C)C)C(=O)NCC(=O)N[C@@H](Cc1c[nH]cn1)C(=O)N[C@H](Cc1ccc2ccccc2c1)C(=O)N[C@@H](CCCN=C(N)N)C(=O)N[C@@H](Cc1c[nH]c2ccccc12)C(=O)N[C@@H](CC(=O)O)C(=O)N[C@@H](CCCN=C(N)N)C(=O)N[C@@H](Cc1ccccc1)C(=O)NCC(N)=O		1			> 10000	0.81	100		
